Measurements taken from ChEMBL document CHEMBL1671680, “Pradimicin S, a highly soluble nonpeptidic small-size carbohydrate-binding antibiotic, is an anti-HIV drug lead for both microbicidal and systemic use” (Antimicrob Agents Chemother, 2010).
Values after ≈ are worked out from the molar mass of the structure shown. Active and inactive are the calls of the source. The calls are words filed in the database; no cut-off is given here.

Tests used:
[1] = test system: Human immunodeficiency virus 1; assay: Antiviral activity against X4 tropic HIV-1 3B infected in human Raji cells expressing DC-SIGN gene assessed as inhibition of virus capture by Raji cells after 60 mins by ELISA; assay type: functional, organism-based; settings: Human immunodeficiency virus 1, 3B, 1 h
[2] = Chemical stability of the compound in 7mM sodium phosphate buffer after 4 days by HPLC at pH 4; assay type: physicochemical; settings: pH 4, 96 h
Outline: (§1)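 1 mM compound held 4 days in PBS at 50°C, or in 7 mM sodium phosphate pH 4.0 at room temperature; then analysed by reverse-phase HPLC (phosphate/heptanesulfonate pH 3.2 buffer–acetonitrile gradient, 1 ml/min).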

[3] = Binding affinity to HIV-1 3B gp120 assessed as dissociation rate constant after 6 mins by SPR analysis in presence of 10 mM CaCl2; design: species or system Human immunodeficiency virus 1
[4] = Chemical stability of the compound in PBS solution at 50 degC after 4 days by HPLC; assay type: physicochemical; settings: buffer, 96 h; outline: as §1
[5] = test system: PBMC; assay: Immunostimulatory activity against human PBMC assessed as IL-15 production at 22 uM after 72 hrs; assay type: functional, cell-based
Outline: (§2)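 Unstimulated PBMCs and PHA-blasts from three donors, in three independent experiments, cultured with test compound at 20 μg/ml (21 or 22 μM). Supernatants collected after 72 h. The cytokine profile was read on a Bio-Plex 27-plex human cytokine bead immunoassay, using beads coupled to cytokine-specific monoclonal antibodies and run per the kit instructions.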

[6] = Cytotoxicity against mouse L1210 cells after 3 to 4 days; assay type: cell-based
[7] = test system: Human immunodeficiency virus 1; assay: Ratio of EC50 for compound pretreated HIV-1 3B isolate 42 harboring gp120 mutant infected in human CEM cells to EC50 for HIV-1 3B expressing wild type gp120; assay type: functional, CCRF-CEM
[8] = test system: Human immunodeficiency virus 1; assay: Ratio of EC90 to EC50 for R5 tropic HIV-1 clade B isolate US2 infected in human PBMC; assay type: functional
Outline: (§3)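 PBMCs from healthy donors were PHA-stimulated (2 μg/ml, 3 days, 37°C), then seeded at 0.5 × 10^6 per well with compound dilutions in RPMI 1640 with 10% FCS and IL-2 (25 U/ml). Virus was added at 250 pg p24 or p27/ml final. On day 12, supernatant HIV-1 p24 or HIV-2 p27 was measured by ELISA, giving EC50 and EC90.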

[9] = Cytotoxicity against human thymidine kinase-negative OST cells after 3 to 4 days; assay type: cell-based
[10] = test system: PBMC; assay: Immunostimulatory activity against human PBMC assessed as IL-12 production at 22 uM after 72 hrs; assay type: functional, cell-based; outline: as §2
[11] = test system: PBMC; assay: Immunostimulatory activity against human PBMC assessed as suppression of IL-2 production at 22 uM after 72 hrs; assay type: functional; outline: as §2
[12] = test system: Human immunodeficiency virus 1; assay: Antiviral activity against R5 tropic HIV-1 clade A/E isolate ID12 infected in human PBMC assessed as inhibition of viral replication after 12 days by ELISA; settings: Human immunodeficiency virus 1, clade A/E isolate ID12, 12 days
[13] = test system: PBMC; assay: Immunostimulatory activity against human PBMC assessed as PDGF production at 21 uM after 72 hrs; assay type: functional, cell-based; outline: as §2
[14] = test system: Human immunodeficiency virus 1; assay: Antiviral activity against HIV-1 3B cells infected in human PBMC cells assessed as inhibition of virus-induced cytopathicity after 3 to 4 days by microscopic analysis; assay type: functional, organism-based; settings: Human immunodeficiency virus 1, 3B
[15] = test system: Human immunodeficiency virus 1; assay: Ratio of kd for HIV-1 HXB2 gp41 to kd for 3B gp120
[16] = test system: Human immunodeficiency virus 1; assay: Binding affinity to HIV-1 HXB2 gp41 after 6 mins by SPR analysis
[17] = test system: PBMC; assay: Immunostimulatory activity against human PBMC assessed as eotoxin production at 21 uM after 72 hrs; assay type: functional, cell-based
Outline: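 In three independent experiments, PBMCs and PHA-blasts from three donors were cultured with compound for 72 h. Supernatants were analysed with a bead-based 27-plex human cytokine immunoassay covering interleukins, chemokines, growth factors, IFN-γ and TNF-α.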

[18] = test system: Human immunodeficiency virus 2; assay: Ratio of EC90 to EC50 for X4 tropic HIV-2 BV-5061 W infected in human PBMC
[19] = test system: Human immunodeficiency virus 1; assay: Antiviral activity against R5 tropic HIV-1 clade G isolate BCF-DIOUM infected in human PBMC assessed as inhibition of viral replication […] by ELISA; assay type: functional, organism-based; settings: Human immunodeficiency virus 1, clade G isolate BCF-DIOUM
Outline: (§4)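 PBMCs from healthy donors were stimulated with PHA (2 μg/ml) for 3 days, then seeded at 0.5 × 10^6 cells/well in RPMI 1640 with 10% FCS, IL-2 (25 U/ml) and compound. Virus was added at a final 250 pg p24/ml. Supernatant was taken at day 12 for p24 antigen ELISA.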

[20] = test system: Human immunodeficiency virus 1; assay: Ratio of EC90 to EC50 for X4 tropic HIV-1 Bal infected in human PBMC; assay type: functional; settings: in the assay text read “R5 tropic” for “X4 tropic”; outline: as §3
[21] = test system: PBMC; assay: Immunostimulatory activity against human PBMC assessed as IL-10 production at 22 uM after 72 hrs; assay type: functional, cell-based
[22] = test system: PBMC; assay: Cytotoxicity against human PBMC cells at 500 uM after 7 days; assay type: cell-based; settings: 168 h
Outline: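 Mock-infected PHA-stimulated PBMC exposed to compound in RPMI 1640 with 10% FCS and IL-2 (25 U/ml); viability measured by trypan blue staining at day 7.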

[23] = test system: Human immunodeficiency virus 1; assay: Ratio of ka for HIV-1 3B gp120 to ka for HIV-1 HXB2 gp41
[24] = Antiviral activity against SIV mac251 infected in human HUT78 cells assessed as prevention of syncytium formation between persistently SIV mac251-infected HUT-78 cells and uninfected CEM cells after 3 to 4 days by ELISA; assay type: functional, cell-based, Simian immunodeficiency virus - mac; settings: Simian immunodeficiency virus, 251, CCRF-CEM
[25] = test system: Human immunodeficiency virus 1; assay: Antiviral activity against HIV-1 3B infected in human HUT78 cells assessed as prevention of syncytium formation between persistently HIV-1 3B-infected HUT-78 cells and uninfected SupT1 cells after 3 to 4 days by ELISA; assay type: functional, organism-based; settings: Human immunodeficiency virus 1, 3B, SUP-T1
[26] = test system: PBMC; assay: Immunostimulatory activity against human PBMC assessed as IL-8 production at 21 uM after 72 hrs; assay type: functional, cell-based; outline: as §2
[27] = test system: Human immunodeficiency virus 1; assay: Ratio of EC90 to EC50 for R5 tropic HIV-1 clade G isolate BCF-DIOUM infected in human PBMC; assay type: functional; outline: as §3
[28] = test system: Human immunodeficiency virus 1; assay: Ratio of EC90 to EC50 for R5 tropic HIV-1 clade F isolate BZ163 infected in human PBMC; assay type: functional; outline: as §3
[29] = test system: Human immunodeficiency virus 1; assay: Binding affinity to HIV-1 3B gp120 after 6 mins by SPR analysis
[30] = Binding affinity to HIV-1 3B gp120 after 6 mins by SPR analysis in presence of 10 mM CaCl2; design: species or system Human immunodeficiency virus 1
[31] = test system: PBMC; assay: Immunostimulatory activity against human PBMC assessed as IL-4 production at 22 uM after 72 hrs; assay type: functional, cell-based; outline: as §2
[32] = test system: Human immunodeficiency virus 1; assay: Antiviral activity against R5 tropic HIV-1 clade B isolate US2 infected in human PBMC assessed as inhibition of viral replication […] by ELISA; assay type: functional, organism-based; settings: Human immunodeficiency virus 1, clade B isolate US2; outline: as §4
[33] = Aqueous solubility of the compound; assay type: physicochemical; settings: aqueous medium; read-out: Activity

**Q.** For CN[C@@H]1[C@H](O[C@@H]2O[C@H](CO)[C@@H](O)[C@H](OS(=O)(=O)O)[C@H]2O)[C@@H](O)[C@H](O[C@H]2c3cc(C)c(C(=O)N[C@H](C)C(=O)O)c(O)c3-c3c(cc4c(c3O)C(=O)c3cc(OC)cc(O)c3C4=O)[C@@H]2O)O[C@@H]1C [PRADIMICIN S], which IC50 [1] is on record?
**A.** 11 µM

**Q.** And the Stability [2]?
**A.** Stable

**Q.** What about the Kd [3] of the same compound?
**A.** 5.11 ×10⁻³ /s

**Q.** What about the Stability [4] of the same compound?
**A.** Stable

**Q.** What about the Activity [5] of the same compound?
**A.** inactive

**Q.** What about the CC50 [6] of the same compound?
**A.** > 230 µM

**Q.** What about the “Ratio EC50” value [7] of the same compound?
**A.** >=20

**Q.** And the Ratio [8]?
**A.** 2

**Q.** What about the CC50 [9] of the same compound?
**A.** > 230 µM

**Q.** What about the Activity [10] of the same compound?
**A.** inactive

**Q.** What about the “fold change (FC)” value [11] of the same compound?
**A.** 4

**Q.** And the EC50 [12]?
**A.** 15 µM

**Q.** And the Activity [13]?
**A.** inactive

**Q.** What about the EC50 [14] of the same compound?
**A.** 8.5 µM

**Q.** What about the kd ratio [15] of the same compound?
**A.** 5

**Q.** And the Activity [16]?
**A.** inactive

**Q.** And the Activity [17]?
**A.** inactive

**Q.** And the Ratio [18]?
**A.** 2

**Q.** And the EC50 [19]?
**A.** 17 µM

**Q.** And the Ratio [20]?
**A.** 2

**Q.** What about the Activity [21] of the same compound?
**A.** inactive

**Q.** What about the Activity [22] of the same compound?
**A.** > 95%

**Q.** What about the ka ratio [23] of the same compound?
**A.** 10

**Q.** And the EC50 [24]?
**A.** 12 µM

**Q.** What about the EC50 [25] of the same compound?
**A.** 6 µM

**Q.** And the Activity [26]?
**A.** inactive

**Q.** What about the Ratio [27] of the same compound?
**A.** 2

**Q.** And the Ratio [28]?
**A.** 2

**Q.** And the Activity [29]?
**A.** inactive

**Q.** What about the Kd [30] of the same compound?
**A.** 0.4 µM

**Q.** And the Activity [31]?
**A.** inactive

**Q.** What about the EC50 [32] of the same compound?
**A.** 11 µM

**Q.** With CN[C@@H]1[C@H](O[C@@H]2OC[C@@H](O)[C@H](O)[C@H]2O)[C@@H](O)[C@H](O[C@H]2c3cc(C)c(C(=O)N[C@H](C)C(=O)O)c(O)c3-c3c(cc4c(c3O)C(=O)c3cc(OC)cc(O)c3C4=O)[C@@H]2O)O[C@@H]1C [PRADIMICIN A] as the compound, how does the IC50 [1] read?
**A.** 3.5 µM

**Q.** And the solubility [33]?
**A.** 50 µM (≈ 42 µg/mL)

**Q.** What about the Kd [3] of the same compound?
**A.** 6.1 ×10⁻³ /s

**Q.** What about the Activity [5] of the same compound?
**A.** inactive

**Q.** And the CC50 [6]?
**A.** > 50 µM

**Q.** What about the Ratio [8] of the same compound?
**A.** 2

**Q.** And the CC50 [9]?
**A.** > 50 µM

**Q.** What about the Activity [10] of the same compound?
**A.** inactive

**Q.** What about the “fold change (FC)” value [11] of the same compound?
**A.** 4

**Q.** And the EC50 [12]?
**A.** 4.7 µM

**Q.** What about the Activity [13] of the same compound?
**A.** inactive

**Q.** And the Activity [16]?
**A.** inactive

**Q.** And the Activity [17]?
**A.** inactive

**Q.** And the Ratio [18]?
**A.** 2

**Q.** What about the EC50 [19] of the same compound?
**A.** 6.7 µM

**Q.** What about the Ratio [20] of the same compound?
**A.** 2

**Q.** What about the Activity [21] of the same compound?
**A.** inactive

**Q.** What about the EC50 [24] of the same compound?
**A.** 4.3 µM

**Q.** What about the EC50 [25] of the same compound?
**A.** 3.4 µM

**Q.** What about the Activity [26] of the same compound?
**A.** inactive

**Q.** What about the Ratio [27] of the same compound?
**A.** 2

**Q.** And the Ratio [28]?
**A.** 2

**Q.** What about the Activity [29] of the same compound?
**A.** inactive

**Q.** What about the Kd [30] of the same compound?
**A.** 0.41 µM

**Q.** What about the Activity [31] of the same compound?
**A.** inactive

**Q.** And the EC50 [32]?
**A.** 6 µM
